From PMC4306626 (Journal of chromatography. B, Analytical technologies in …, 2015)
Where “and” joins values, the source holds several entries; their conditions need not be identical. Equal entries are not always repeated. Marks after values point to notes of the source that are not given here. Blank lines part the entries; values can stand above or below the molecule they belong to.

How the values were obtained:
metastatic cancer cells [1] = conditions: cited from earlier work
metastatic cancer cells [2] = conditions: higher concentrations; cited from earlier work
[3] = Pharmacokinetics in nude mice after single IP or PO dose; format: in vivo, athymic nude (Nu/Nu) mice; conditions: for clearance (Cl/F): range over doses; for AUC(0-t) / Cmax / MRT / Vd/F / MRT inf / Tmax / half-life / AUC(0-inf): female, athymic nude (Nu/Nu), mouse, plasma
How it was run: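 Female athymic nude mice, 3–4 weeks old, received a single 0.1 mL dose at 10, 20 or 40 mg/kg, given IP or by oral gavage. Vehicle was cremophor:ethanol:PBS (12.5:12.5:75). Four to five mice per group were killed at 0.5, 1, 4, 8 and 12 h. Cardiac blood went into sodium citrate on ice. Plasma was protein-precipitated with internal standard and assayed by UPLC/MS/MS (5–1000 ng/mL). Pooled non-compartmental analysis used linear/log-linear trapezoids.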

murine melanoma cell = conditions: cited from earlier work
Rho GTPase Cdc42 = conditions: higher concentrations; cited from earlier work
mammary fat pad tumor = conditions: 25 mg/kg body weight (BW), nude mice; cited from earlier work
human leukemic cell = conditions: cited from earlier work
[4] = Stability of EHop-016 in mouse plasma; format: in vitro ADME; conditions: for Concentration Measured (Mean ± S.D.): n=6; for Accuracy (% RE): stable if within ± 15 %
How it was run: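 Test compound was spiked into mouse plasma at 5 and 1000 ng/mL and held on the bench for 5 h, six replicates per level. It was then extracted by protein precipitation and quantified by UPLC/MS/MS against plasma calibration standards. Accuracy was %RE against nominal and precision was %RSD. The compound counted as stable when %RE was within ± 15 %.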

c-Myc and Cyclin D = conditions: breast and prostate cancer cell lines; cited from earlier work
human T-lymphocyte = conditions: cited from earlier work
[5] = test system: Rac with the guanine nucleotide exchange factor Vav2; conditions: cited from earlier work
murine leukemic cell = conditions: cited from earlier work
Akt and Jun kinase (JNK) = conditions: breast and prostate cancer cell lines; cited from earlier work
[6] = test system: p21-activated kinase 1 (PAK1); conditions: cited from earlier work
Rac = conditions: read-out: IC50, Rac activity; metastatic cancer cells; cited from earlier work
[7] = Physicochemical properties
endothelial cells = conditions: in vitro; cited from earlier work
[8] = cited from earlier work
[9] = Benchtop (5 Hr), nominal 5 ng/mL
[10] = Benchtop (5 Hr), nominal 1000 ng/mL

Cl/F ([3]; IP, 10 mg/kg): 494.2 ± 79.4 mL/h
Lambda-z ([3]; IP, 10 mg/kg): .12 ± 0.01 hr ^−1
AUC0-t/Dose ([3]; IP, 10 mg/kg, n=5): 32.80 ± 4.21^a
Cl/F ([3]; IP, 20 mg/kg): 464.7 ± 51.5 mL/h
Lambda-z ([3]; IP, 20 mg/kg): .15 ± .01 hr ^−1
AUC0-t/Dose ([3]; IP, 20 mg/kg, n=5): 38.42 ± 3.53^a
Cl/F ([3]; IP, 40 mg/kg): 394.2 ± 46.6 mL/h
Lambda-z ([3]; IP, 40 mg/kg): .18 ± .01 hr ^−1
AUC0-t/Dose ([3]; IP, 40 mg/kg, n=5): 46.75 ± 5.42^a
clearance (Cl/F) ([3]; IP): 394 to 494 mL/h and 394.2 to 494.2 mL/h
relative bioavailability after oral gavage ([3]; PO vs IP, range over the tested doses): 26% - 40%
plasma drug concentrations lower after PO than after IP ([3]; PO vs corresponding IP dosages): ~ 10 times
Cl/F ([3]; PO, 10 mg/kg): 1315.3 mL/h and 1315.3 ± 281.7 mL/h
Lambda-z ([3]; PO, 10 mg/kg): .20 ± .01 hr ^−1
AUC0-t/Dose ([3]; PO, 10 mg/kg, n=4): 13.37 ± 2.25
Frel (relative bioavailability, PO to IP) ([3]; PO, 20 mg/kg): 33.4 ± 4.9%
AUC0-t/Dose ([3]; PO, 20 mg/kg, n=4): 12.85 ± 3.11
Cl/F ([3]; PO, 40 mg/kg): 1251.4 mL/h and 1251.4 ± 388.1 mL/h
Frel (relative bioavailability, PO to IP) ([3]; PO, 40 mg/kg): 26.0 ± 3.1%
Lambda-z ([3]; PO, 40 mg/kg): .12 ± .001 hr ^−1
AUC0-t/Dose ([3]; PO, 40 mg/kg, n=4): 12.17 ± 2.9
clearance (Cl/F) ([3]; PO): 1251 to 1315 mL/h
elimination half-life (t1/2) ([3]; PO, range over the tested doses): 3.44 to 5.87 h
Vss ([3]; after IP doses, approximately): 65 to 72 L/kg BW
AUC(0-t) ([3]; ip): 328 to 1870 ng·h/mL
Cmax ([3]; ip): 163 to 835 ng/mL
MRT ([3]; ip): 4.21 to 6.75 h
Vd/F ([3]; ip): 2.2 to 4.1 L
AUC(0-t) ([3]; ip, 10 mg/kg): 328 ± 42.1 ng·h/mL
Cmax ([3]; ip, 10 mg/kg): 163 ± 17.7 ng/mL
MRT inf ([3]; ip, 10 mg/kg): 6.75 ± 0.27 h
Tmax ([3]; ip, 10 mg/kg): 30 min
Vd/F ([3]; ip, 10 mg/kg): 4.09 ± 0.297 L
half-life ([3]; ip, 10 mg/kg, t1/2, IP): 344 ± 25.8 min
AUC(0-t) ([3]; ip, 20 mg/kg): 768 ± 70.6 ng·h/mL
Cmax ([3]; ip, 20 mg/kg): 455 ± 50.3 ng/mL
MRT inf ([3]; ip, 20 mg/kg): 4.73 ± 0.27 h
Tmax ([3]; ip, 20 mg/kg): 30 min
Vd/F ([3]; ip, 20 mg/kg): 3.12 ± 0.0927 L
half-life ([3]; ip, 20 mg/kg, t1/2, IP): 280 ± 21 min
AUC(0-inf) ([3]; ip, 40 mg/kg): 328 to 1870 ng·h/mL
AUC(0-t) ([3]; ip, 40 mg/kg): 1870 ± 217 ng·h/mL
Cmax ([3]; ip, 40 mg/kg): 834 ± 88.9 ng/mL
MRT inf ([3]; ip, 40 mg/kg): 4.21 ± 0.14 h
Tmax ([3]; ip, 40 mg/kg): 30 min
Vd/F ([3]; ip, 40 mg/kg): 2.16 ± 0.337 L
half-life ([3]; ip, 40 mg/kg, t1/2, IP): 227 ± 7.2 min
Tmax ([3]; other: intraperitoneal and oral, 20 mg/kg): 30 min
AUC(0-t) ([3]; po): 134 to 487 ng·h/mL
Cmax ([3]; po): 26 to 90 ng/mL
MRT ([3]; po): 6.59 to 8.76 h
Vd/F ([3]; po): 6.5 to 10.6 L
AUC(0-t) ([3]; po, 10 mg/kg): 134 ± 22.5 ng·h/mL
Cmax ([3]; po, 10 mg/kg): 26.1 ± 10.1 ng/mL
MRT inf ([3]; po, 10 mg/kg): 6.59 ± 0.37 h
Tmax ([3]; po, 10 mg/kg): 30 min
Vd/F ([3]; po, 10 mg/kg): 6.53 ± 1.78 L
half-life ([3]; po, 10 mg/kg, t1/2, PO): 206 ± 9 min
AUC(0-t) ([3]; po, 20 mg/kg): 257 ± 62.3 ng·h/mL
Cmax ([3]; po, 20 mg/kg): 35.1 ± 11 ng/mL
Tmax ([3]; po, 20 mg/kg): 60 min
AUC(0-inf) ([3]; po, 40 mg/kg): 133 to 487 ng·h/mL
AUC(0-t) ([3]; po, 40 mg/kg): 487 ± 116 ng·h/mL
Cmax ([3]; po, 40 mg/kg): 89.7 ± 17.6 ng/mL
MRT inf ([3]; po, 40 mg/kg): 8.76 ± 0.43 h
Tmax ([3]; po, 40 mg/kg): 30 min
Vd/F ([3]; po, 40 mg/kg): 10.6 ± 3.39 L
half-life ([3]; po, 40 mg/kg, t1/2, PO): 352 ± 3.6 min
share of the drug in the bloodstream ([3]; suggested by Vss values): < 1%
stability in mouse plasma ([4]; 12 freeze-thaw cycles lasting 12 hours and six freeze-thaw cycles lasting 24 hours): stable
Concentration Measured (Mean ± S.D.) [4, 9]: 4.67 ± 0.36 ng/mL
Accuracy (% RE) [4, 9]: −6.6 % RE
Concentration Measured (Mean ± S.D.) [4, 10]: 999.39 ± 17.23 ng/mL
Accuracy (% RE) [4, 10]: −0.1 % RE
Accuracy (% RE) ([4]; Freeze-Thaw 6 Cycles (24 Hr), nominal 5 ng/mL): 14.3 % RE
Accuracy (% RE) ([4]; Freeze-Thaw 6 Cycles (24 Hr), nominal 1000 ng/mL): 11.6 % RE
Concentration Measured (Mean ± S.D.) ([4]; Freeze-Thaw 6 Cycles (24 Hr), −80°C, nominal 5 ng/mL): 5.71 ± 0.34 ng/mL
Concentration Measured (Mean ± S.D.) ([4]; Freeze-Thaw 6 Cycles (24 Hr), −80°C, nominal 1000 ng/mL): 1116.32 ± 27.38 ng/mL
Accuracy (% RE) ([4]; Freeze-Thaw 12 Cycles (12 Hr), nominal 5 ng/mL): 11.3 % RE
Accuracy (% RE) ([4]; Freeze-Thaw 12 Cycles (12 Hr), nominal 1000 ng/mL): 12.8 % RE
Concentration Measured (Mean ± S.D.) ([4]; Freeze-Thaw 12 Cycles (12 Hr), −80°C, nominal 5 ng/mL): 5.57 ± 0.05 ng/mL
Concentration Measured (Mean ± S.D.) ([4]; Freeze-Thaw 12 Cycles (12 Hr), −80°C, nominal 1000 ng/mL): 1127.70 ± 14.36 ng/mL
Accuracy (% RE) ([4]; Long Term Stability 26 Days, nominal 5 ng/mL): 4.9 % RE
Accuracy (% RE) ([4]; Long Term Stability 26 Days, nominal 1000 ng/mL): 0.4 % RE
Concentration Measured (Mean ± S.D.) ([4]; Long Term Stability 26 Days, −20°C, nominal 5 ng/mL): 5.24 ± 0.08 ng/mL
Concentration Measured (Mean ± S.D.) ([4]; Long Term Stability 26 Days, −20°C, nominal 1000 ng/mL): 1004.39 ± 25.98 ng/mL
Accuracy (% RE) ([4]; Long Term Stability 111 Days, nominal 5 ng/mL): −1.3 % RE
Accuracy (% RE) ([4]; Long Term Stability 111 Days, nominal 1000 ng/mL): −4.3 % RE
Concentration Measured (Mean ± S.D.) ([4]; Long Term Stability 111 Days, −20°C, nominal 5 ng/mL): 4.94 ± 0.29 ng/mL
Concentration Measured (Mean ± S.D.) ([4]; Long Term Stability 111 Days, −20°C, nominal 1000 ng/mL): 956.77 ± 79.26 ng/mL
Concentration Measured (Mean ± S.D.) ([4]; Post Preparation (237 Hours), ambient temperature, nominal 10 ng/mL): 10.79 ± 0.25 ng/mL
Concentration Measured (Mean ± S.D.) ([4]; Post Preparation (237 Hours), ambient temperature, nominal 30 ng/mL): 32.20 ± 1.40 ng/mL
Concentration Measured (Mean ± S.D.) ([4]; Post Preparation (237 Hours), ambient temperature, nominal 75 ng/mL): 83.79 ± 2.06 ng/mL
Concentration Measured (Mean ± S.D.) ([4]; Post Preparation (237 Hours), ambient temperature, nominal 750 ng/mL): 838.83 ± 22.57 ng/mL
Accuracy (% RE) ([4]; Post Preparation (237 Hours), nominal 10 ng/mL): 7.88 % RE
Accuracy (% RE) ([4]; Post Preparation (237 Hours), nominal 30 ng/mL): 7.32 % RE
Accuracy (% RE) ([4]; Post Preparation (237 Hours), nominal 75 ng/mL): 11.72 % RE
Accuracy (% RE) ([4]; Post Preparation (237 Hours), nominal 750 ng/mL): 11.84 % RE
stability in mouse plasma ([4]; all of the conditions tested in the validation): very stable
stability in mouse plasma ([4]; ambient temperature, five hours and 237 hours): stable
stability in mouse plasma ([4]; long-term at –20°C, 26 days and 111 days): stable
pKa [7]: 5
lipid solubility ([7]; source not stated): highly lipid-soluble
SMILES: CCn1c2ccccc2c2cc(Nc3ccnc(NCCCN4CCOCC4)n3)ccc21 [EHop-016, (N4-(9-Ethyl-9H-carbazol-3-yl)-N2-(3-morpholin-4-yl-propyl)-pyrimidine-2,4-diamine)]
Rac-directed lamellipodia formation and directed cell migration (metastatic cancer cells [1]): inhibit
concentration at which apoptosis is activated (metastatic cancer cells [2]): > 10 µM
concentration at which cell viability is reduced (metastatic cancer cells [2]): > 10 µM
murine melanoma cell migration (murine melanoma cell): inhibits
concentration at which activity of the Rho GTPase Cdc42 is inhibited (Rho GTPase Cdc42): > 10 µM
tumor growth, metastasis and angiogenesis (mammary fat pad tumor): effective at reducing mammary fat pad tumor growth, metastasis, and angiogenesis
human leukemic cell growth (human leukemic cell): inhibits
expression of c-Myc and Cyclin D (c-Myc and Cyclin D): decreased
human T-lymphocyte migration (human T-lymphocyte): inhibits
interaction of Rac with Vav2 [5]: disrupt
murine leukemic cell growth (murine leukemic cell): inhibits
Akt and Jun kinase (JNK) activities (Akt and Jun kinase (JNK)): decreased
activity of PAK1 [6]: inhibit
IC50 (Rac): 1000 nM
Rac activity and capillary tube formation of endothelial cells (endothelial cells): inhibition

SMILES: CS(=O)(=O)CCNCc1ccc(-c2ccc3ncnc(Nc4ccc(OCc5cccc(F)c5)c(Cl)c4)c3c2)o1 [lapatinib]
systemic bioavailability (F) ([8]; 10 mg/kg oral input): 43 – 50%
time-to-peak (Tmax) ([8]; PO, 10 mg/kg, male mice): 30 min
